Laboratory results reported in PubChem BioAssay.
Activity calls are given as the source filed them.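 The calls were made as follows, unless noted: active = inhibition at or above 50% relative to wild type and mutant plate controls; inactive = inhibition below 50%.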

How the values were obtained:
[1] = inhibitors of TNFa-induced NFkB p65 translocation, primary screen, imaging, HUVEC, MLSMR starter and 10KST1 sets (AID 438;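 active = inhibition above 20% together with a positive visual image hit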;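 also: compound added about 3h40 before a 20 min TNFalpha stimulation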;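 as to inhibition: signal is the nuclear over cytoplasmic p65 intensity ratio per well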); conditions: HUVEC TNFa-induced p65 nuclear translocation; cell count: measured here: nuclei count (cytotoxicity indicator), at 2.08 µM; inhibition: at 2 µM, stronger effect = higher value, 0% TNFa-plus-vehicle, 100% no-TNFa wells
[2] = endothelial E-selectin expression blockers – imaging, HUVEC, immunofluorescence, MLSMR starter and 10KST1 sets, primary screen (AID 487;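 active = visually confirmed hit in the image check and inhibition above 20%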;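 as to inhibition: signal is fraction of cell area covered by stained E-selectin grains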;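 as to nuclei count: 100% = median nuclei count of all wells on the same plate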); conditions: HUVEC TNFalpha-induced E-selectin immunofluorescence imaging, at 2 µM; inhibition: stronger effect = higher value; nuclei count: measured here: cell number, toxicity
[3] = Primary imaging screen for DUSP6 inhibitors that restore phospho-Erk in transfected HeLa cells, chemical complementation (AID 609;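 active = compounds giving at least 50% inhibition in the cell-based MKP-3 phosphatase rescue imaging test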;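 as to inhibition: phospho-Erk level distribution per well compared with pooled transfected vehicle control wells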); conditions: HeLa MKP-3 transfected, phospho-Erk imaging KS statistic, at 10 µM, cells stimulated with TPA for 15 min
[4] = target: Dual specificity protein phosphatase 6 (Homo sapiens) (UniProt Q16828); assay: as above; conditions: HeLa MKP-3 transfected, phospho-Erk imaging KS statistic; at 10 µM; stronger effect = higher value; cells stimulated with TPA for 15 min
Chain of Dual specificity protein phosphatase 6 (Homo sapiens) (Q16828 whole entry, looked up): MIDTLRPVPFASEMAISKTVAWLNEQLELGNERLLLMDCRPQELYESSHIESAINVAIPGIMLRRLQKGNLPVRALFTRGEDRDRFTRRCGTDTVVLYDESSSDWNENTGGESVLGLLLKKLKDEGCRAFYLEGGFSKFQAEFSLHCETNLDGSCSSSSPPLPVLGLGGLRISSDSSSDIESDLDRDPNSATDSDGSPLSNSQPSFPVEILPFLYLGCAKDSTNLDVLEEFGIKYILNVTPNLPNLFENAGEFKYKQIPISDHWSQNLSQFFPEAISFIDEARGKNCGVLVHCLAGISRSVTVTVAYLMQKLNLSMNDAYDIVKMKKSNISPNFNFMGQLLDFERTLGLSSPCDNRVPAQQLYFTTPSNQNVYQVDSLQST

[5] = target: Voltage-gated potassium channel subunit beta-2 (Rattus norvegicus) (UniProt P62483); assay: inhibitors of rat Kvbeta2 reductase activity – biochemical, NADPH fluorescence, primary screen (AID 622;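 active = fluorescence slope higher than the sample average by over 3 SD, cut at about -0.22 in these data, passing the limit was not always enough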;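 also: slope of raw intensity against log time taken from 70 to 1610 s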); conditions: recombinant KvBeta, 4-cyanobenzaldehyde reduction, at 10 µM, stronger effect = higher value
Chain of Voltage-gated potassium channel subunit beta-2 (Rattus norvegicus) (P62483 whole entry, looked up): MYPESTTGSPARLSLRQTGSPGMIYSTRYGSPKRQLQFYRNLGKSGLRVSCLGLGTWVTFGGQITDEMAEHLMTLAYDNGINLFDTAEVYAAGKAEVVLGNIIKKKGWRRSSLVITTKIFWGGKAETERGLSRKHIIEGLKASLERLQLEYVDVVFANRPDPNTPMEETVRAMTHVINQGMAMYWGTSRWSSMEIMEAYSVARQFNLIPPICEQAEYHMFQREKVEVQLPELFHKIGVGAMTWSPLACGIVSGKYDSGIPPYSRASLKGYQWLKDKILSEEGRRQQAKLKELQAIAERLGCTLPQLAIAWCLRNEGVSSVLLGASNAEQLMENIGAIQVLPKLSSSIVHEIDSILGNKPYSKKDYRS

[6] = target: Voltage-gated potassium channel subunit beta-2 (Rattus norvegicus) (UniProt P62483); assay: enhancers of rat Kvbeta2 NADPH turnover – biochemical, NADPH fluorescence, primary screen (AID 623;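 active = NADPH fluorescence slope more negative than the mean of all samples by about 3 SD, 99.7% confidence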;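 also: fluorescence intensity change per second fitted from 20 to 320 s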); conditions: Recombinant KvBeta, NADPH fluorescence decrease slope, 10 min; at 10 µM; stronger effect = lower value
[7] = target: Alpha-2C adrenergic receptor (Homo sapiens) (UniProt P18825); assay: compounds altering alpha2C-coupled GIRK flux – cell-based, HEK293 alpha2C/GIRK1/2, thallium flux, primary screen (AID 624;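 active = fluorescence slope after compound addition differing from the mean of all screened samples at 99.7% confidence, in either direction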;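 also: slope of fluorescence ratio to pre-addition baseline per second over 15 to 24 s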); conditions: thallium flux BTC fluorescence, at 10 µM, actives lie on both sides
Chain of Alpha-2C adrenergic receptor (Homo sapiens) (P18825 whole entry, looked up): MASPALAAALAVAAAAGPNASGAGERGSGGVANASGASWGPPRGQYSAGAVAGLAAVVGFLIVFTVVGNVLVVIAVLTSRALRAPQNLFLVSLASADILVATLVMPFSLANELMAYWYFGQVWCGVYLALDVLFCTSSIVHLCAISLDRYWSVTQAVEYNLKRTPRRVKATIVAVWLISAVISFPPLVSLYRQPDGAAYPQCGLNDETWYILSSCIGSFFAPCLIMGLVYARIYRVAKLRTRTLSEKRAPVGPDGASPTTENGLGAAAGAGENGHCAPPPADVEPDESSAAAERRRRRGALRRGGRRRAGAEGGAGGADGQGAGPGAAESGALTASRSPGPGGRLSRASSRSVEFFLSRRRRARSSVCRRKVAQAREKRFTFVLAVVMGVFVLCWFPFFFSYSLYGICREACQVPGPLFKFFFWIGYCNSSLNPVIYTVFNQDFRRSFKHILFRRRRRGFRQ

[8] = inhibitors of larval lipid processing in zebrafish, primary screen, whole organism, PED6 fluorescence, gall bladder and intestine (AID 686;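 active = a full or partial loss of lipid-probe fluorescence in the fish gall bladder, intestine or both, judged by eye; inactive = no fluorescence loss, or compound toxic to the fish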;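 also: larvae 5 to 7 days old with five fish per well; signal comes from phospholipase A2 cleavage of quenched PED6 carried via bile; overnight exposure to compound and PED6 before scoring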); conditions: Zebrafish larvae PED6 lipid processing, fluorescence scoring; screened at 20 µM (by protocol)
In short: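 Doses: 20 µM single dose. Test system: live zebrafish larvae aged 5-7 days, whole organism. Quantity: five larvae per well. Measured by: By-eye fluorescence microscopy. Reagent: ingested quenched lipid PED6 at 100 nM. Read-out: visual per-well fluorescence inhibition score. Times: overnight exposure of larvae to compound plus PED6.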

[9] = loss of swimming-algae plug formation – whole organism, Chlamydomonas reinhardtii, WT vs cilia-less mutant, absorbance, 96-well, primary screen (AID 463189); conditions: Chlamydomonas reinhardtii gravitaxis, OD600 absorbance, 2 days; at 10 µM; stronger effect = higher value;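 also: 0% = wild type cc124 cells in DMSO and 100% = ciliumless bld1 mutant cells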
[10] = measured here: cell density z-score
[11] = measured here: nuclear c-Myc green intensity z-score
[12] = measured here: nuclear pErk red intensity z-score, stronger effect = higher value

SMILES	cell count [1]	inhibition [1]	inhibition [2]	nuclei count [2] [%]	z-score [3, 10]	z-score [3, 11]	z-score [3, 12]	inhibition [4]	fluorescence slope [5]	NADPH fluorescence slope [6]	slope [7]	outcome [8]	inhibition [9]
CCN(CC)CCN1C(=O)C(=O)/C(=C(/O)c2ccc(Cl)cc2)C1c1ccncc1 (stereo not drawn)	358	3.7% (inactive)	-38.6% (inactive)	64.8	-0.384	0.846	-1.58	26.6% (inactive)	-0.357 (inactive)	-2e-05 (inactive)	0.00633 (inactive)	inactive	21.1% (inactive)
CCOC(=O)C(c1ccccc1)N1CCN(c2ccc(OC)cc2)CC1 (stereo not drawn)	365	-5.2% (inactive)	-72.8% (inactive)	146	-0.336	-0.989	-1.39	11.4% (inactive)	-0.422 (inactive)	-0.000118 (inactive)	0.00552 (inactive)	inactive	-10% (inactive)
O=C(O)CC(C(=O)N(c1ccccc1)c1ccccc1)N1CCOCC1 (stereo not drawn)	498	-4.7% (inactive)	-103% (inactive)	118	-1.14	0.849	1.75	-7.01% (inactive)	-0.576 (inactive)	-4e-05 (inactive)	0.00573 (inactive)	inactive	-20.4% (inactive)
CSc1sc(C(=O)O)c2c1C(=O)CCC2	562	-4.6% (inactive)	-163% (inactive)	186	-0.487	1.05	0.511	5.65% (inactive)	-0.486 (inactive)	-0.000199 (inactive)	0.00495 (inactive)	inactive	-9.07% (inactive)
O=C1[C@@H]2[C@H](C(=O)N1O)[C@H]1C=C[C@@H]2C1	468	-1% (inactive)	-174% (inactive)	209	-1.39	1.02	0.777	1.04% (inactive)	-0.392 (inactive)	-1.7e-05 (inactive)	0.00509 (inactive)	inactive	2.48% (inactive)
Cc1nnc2c(NC(C)C)nc3ccccc3n12	381	-8.4% (inactive)	-63% (inactive)	137	0.584	-0.494	-1.32	22.7% (inactive)	-0.382 (inactive)	-5.9e-05 (inactive)	0.0077 (inactive)	inactive	29.1% (inactive)
CN(C)CCCN1C(=O)C(O)=C(C(=O)c2cc3ccccc3o2)C1c1ccccn1 (stereo not drawn)	511	-3.3% (inactive)	-212% (inactive)	137	2.7	-1.21	-1.13	12.3% (inactive)	-0.525 (inactive)	-4.7e-05 (inactive)	0.00446 (inactive)	inactive	-5.31% (inactive)
COc1ccc2c(c1OC)C(=O)N1c3ccccc3C(=O)N(c3ccc(F)cc3)C21 (stereo not drawn)	409	-15.5% (inactive)	-44.4% (inactive)	103	-0.0624	-0.142	0.819	-1.12% (inactive)	-0.305 (inactive)	-2.1e-05 (inactive)	0.00563 (inactive)	inactive	6.22% (inactive)
CCCCNc1nc2c(c(=O)n(C)c(=O)n2C)n1Cc1cccc(OC)c1	452	-7.7% (inactive)	-133% (inactive)	175	0.299	-0.341	-1.15	-5.62% (inactive)	-0.378 (inactive)	-1.6e-05 (inactive)	0.00373 (inactive)	active; weak signal in gallbladder and intestine	1.32% (inactive)
CC(C)(C)OC(=O)NCCC(=O)Oc1ccc2ccc(=O)oc2c1	499	-1.3% (inactive)	-209% (inactive)	185	0.0263	0.375	0.541	-11% (inactive)	-0.362 (inactive)	-2.1e-05 (inactive)	0.00495 (inactive)	inactive	16.5% (inactive)
Cc1ccc(N(CC(=O)O)C2SC(=O)NC2=O)cc1 (stereo not drawn)	529	-12.4% (inactive)	-72.5% (inactive)	142	0.0556	0.578	-1.85	18.2% (inactive)	-0.507 (inactive)	-2.2e-05 (inactive)	0.00492 (inactive)	inactive	31.2% (inactive)
CN1CCc2c(sc3ncn4nc(-c5ccccc5O)nc4c23)C1	519	-12.5% (inactive)	-51.6% (inactive)	125	0.947	-1.25	0.576	9.39% (inactive)	-0.472 (inactive)	-0.000226 (inactive)	0.00542 (inactive)	inactive	87% (active)
Nc1ccc2c(c1)N1CCN=C1S2	646	-9.1% (inactive)	-53.2% (inactive)	169	1.6	-0.44	0.246	-0.159% (inactive)	-0.545 (inactive)	-9.2e-05 (inactive)	0.00512 (inactive)	inactive	24% (inactive)
COCCNc1oc(-c2ccc(Cl)cc2)nc1C#N	465	-6.3% (inactive)	-25.2% (inactive)	161	1.04	-0.285	-0.188	2.46% (inactive)	-0.17 (inactive)	9.3e-06 (inactive)	0.00534 (inactive)	inactive	10.6% (inactive)
CCOc1ccc(-c2nn3c(-c4ccc(OC)cc4)nnc3s2)cc1	620	-14.6% (inactive)	-58.9% (inactive)	162	0.559	-1.74	0.0677	2.92% (inactive)	-0.443 (inactive)	-7.7e-05 (inactive)	0.00846 (inactive)	inactive	5.79% (inactive)
O=C(CN1C(=O)c2ccccc2S1(=O)=O)c1ccccc1	567	-7.2% (inactive)	39.2% (inactive)	193	0.246	1.04	-0.287	7.73% (inactive)	-0.511 (inactive)	-9e-05 (inactive)	0.005 (inactive)	inactive	-6.59% (inactive)
CN1C(=S)SC(N(O)C(=O)Nc2ccccc2)C1(C)C (stereo not drawn)	486	8.3% (inactive)	-95.4% (inactive)	168	0.407	-0.73	0.0884	7.73% (inactive)	-0.52 (inactive)	-0.000109 (inactive)	0.00576 (inactive)	inactive	-9.05% (inactive)
Cn1cc(Br)cc2nc(C(F)(F)F)nc1-2	534	-11.2% (inactive)	-143% (inactive)	133	0.955	-1.14	-0.53	29.7% (inactive)	-0.532 (inactive)	-2.5e-05 (inactive)	0.00656 (inactive)	inactive	20% (inactive)
CC(=O)OC12CC3CC(C1)C(=NO)C(C3)C2	541	-10.2% (inactive)	-145% (inactive)	127	1.34	-0.992	-0.795	33.7% (inactive)	-0.512 (inactive)	-2.1e-05 (inactive)	0.00472 (inactive)	inactive	39.2% (inactive)
Cc1nn(C)cc1CNC(=O)c1ccc(Br)o1	507	-14.6% (inactive)	-66.6% (inactive)	111	0.29	0.777	-0.409	10.1% (inactive)	-0.444 (inactive)	-3.5e-08 (inactive)	0.00689 (inactive)	inactive	0.36% (inactive)
CC(C)Oc1ccc(/C(O)=C2/C(=O)C(=O)N(CCN3CCOCC3)C2c2ccccc2)cc1 (stereo not drawn)	564	4.6% (inactive)	-21.9% (inactive)	179	-0.496	-0.0457	0.947	-1.12% (inactive)	-0.338 (inactive)	-1.3e-05 (inactive)	0.0044 (inactive)	inactive	0.719% (inactive)
